Test results from ChEMBL document CHEMBL1773046, “Isoprenylated flavonoids and adipogenesis-promoting constituents from Morus nigra” (2011).
Activity calls are given as the source filed them. The calls are words filed in the database; no cut-off is given here.

How the values were obtained:
3T3-L1 [1] = test: Induction of mouse 3T3L1 cell differentiation assessed as increase in accumulation of intracellular lipid droplet at 25 uM by Oil red O staining; type: functional, cell-based
Method in brief: (§1)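 Following 8-day differentiation with compound applied from induction (insulin/dexamethasone/IBMX, then insulin maintenance), intracellular lipid droplets visualized by Oil Red O staining and photographed.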

3T3-L1 [2] = test: Induction of adipogenesis in mouse 3T3L1 cells assessed as increase in triglyceride level at 50 uM after 8 days relative to control; type: functional
Method in brief: (§2)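 Differentiation protocol: confluent 3T3-L1 cells held 2 days, then induced with insulin (2 μg/mL), dexamethasone (1 μM) and IBMX (0.125 mM) in 10% FBS/DMEM, then maintained with insulin. Compound present from induction for 8 days. Cellular triglyceride quantified with an enzymatic kit and compared with untreated control.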

3T3-L1 [3] = test: Induction of GLUT4 gene expression in mouse 3T3L1 cells assessed as increase in mRNA level at 10 uM by qRT-PCR analysis; type: functional, cell-based
Method in brief: (§3)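 3T3-L1 cells grown in DMEM/10% NCS at 37 °C, 5% CO2. Two days post-confluence, differentiation induced with 2 μg/mL insulin, 1 μM dexamethasone and 0.125 mM IBMX in 10% FBS/DMEM, then kept in 10% FBS/DMEM plus 2 μg/mL insulin. Compound added at induction and left 8 days. Cells then harvested for target protein (RIPA lysate, immunoblot) or mRNA (TRIzol RNA, RT-qPCR).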

3T3-L1 [4] = test: Induction of adipogenesis in mouse 3T3L1 cells assessed as increase in triglyceride level at 12.5 uM after 8 days relative to control; type: functional; method in brief: as §2
3T3-L1 [5] = test: Induction of aP2 gene expression in mouse 3T3L1 cells assessed as increase in aP2 protein level at 6.25 uM by Western blot analysis; type: functional, cell-based; method in brief: as §3
3T3-L1 [6] = test: Induction of adipogenesis in mouse 3T3L1 cells assessed as increase in triglyceride level at 25 uM after 8 days relative to control; type: functional; method in brief: as §2
3T3-L1 [7] = test: Induction of GLUT4 gene expression in mouse 3T3L1 cells assessed as increase in GLUT4 protein level at 6.25 uM by Western blot analysis; type: functional, cell-based; method in brief: as §3
3T3-L1 [8] = test: Induction of GLUT4 gene expression in mouse 3T3L1 cells assessed as increase in GLUT4 protein level at 12.5 uM by Western blot analysis; type: functional, cell-based; method in brief: as §3
3T3-L1 [9] = test: Induction of aP2 gene expression in mouse 3T3L1 cells assessed as increase in mRNA level at 10 uM by qRT-PCR analysis; type: functional, cell-based; method in brief: as §3
3T3-L1 [10] = test: Induction of aP2 gene expression in mouse 3T3L1 cells assessed as increase in aP2 protein level at 12.5 uM by Western blot analysis; type: functional, cell-based; method in brief: as §3
3T3-L1 [11] = test: Induction of adipogenesis in mouse 3T3L1 cells assessed as increase in triglyceride level at 1 uM after 8 days relative to control; type: functional; method in brief: as §2
3T3-L1 [12] = test: Induction of mouse 3T3L1 cell differentiation assessed as increase in accumulation of intracellular lipid droplet at 1 uM by Oil red O staining; type: functional, cell-based; method in brief: as §1

## C=C(C)C(O)CC/C(C)=C/CC/C(C)=C/C[C@@]12Oc3cc(O)cc(O)c3C(=O)[C@]1(O)Oc1cc(O)ccc12 (stereo partly specified)
3T3-L1 [1]
  Activity: inactive

## C=C(C)[C@@H]1Cc2c(cc(O)c3c2O[C@]2(CC=C(C)C)c4ccc(O)cc4O[C@]2(O)C3=O)O1
3T3-L1 [1]
  Activity: inactive

## C=C(C)[C@H]1Cc2c(cc(O)c3c2O[C@]2(CC=C(C)C)c4ccc(O)cc4O[C@]2(O)C3=O)O1
3T3-L1 [1]
  Activity: inactive

## CC(C)=CCC/C(C)=C/CC/C(C)=C/C[C@@]12Oc3cc(O)cc(O)c3C(=O)[C@]1(O)Oc1cc(O)ccc12
3T3-L1 [1]
  Activity: inactive

## CC(C)=CC[C@]12Oc3cc4c(c(O)c3C(=O)[C@@]1(O)Oc1cc(O)ccc12)C[C@@H](C(C)(C)O)O4
3T3-L1 [1]
  Activity: inactive

## CC(C)=CC[C@]12Oc3cc4c(c(O)c3C(=O)[C@@]1(O)Oc1cc(O)ccc12)C[C@@H](O)C(C)(C)O4
3T3-L1 [1]
  Activity: inactive

## CC(C)=CC[C@]12Oc3cc4c(c(O)c3C(=O)[C@@]1(O)Oc1cc(O)ccc12)C[C@H](C(C)(C)O)O4
3T3-L1 [1]
  Activity: inactive

## CC(C)=CC[C@]12Oc3cc4c(c(O)c3C(=O)[C@@]1(O)Oc1cc(O)ccc12)C[C@H](O)C(C)(C)O4
3T3-L1 [1]
  Activity: inactive

## CC(C)=CCc1c(O)cc2oc(-c3ccc(O)cc3O)c(CC=C(C)C)c(=O)c2c1O
3T3-L1 [1]
  Activity: inactive

## CC(C)=CCc1c(-c2ccc(O)cc2O)oc2c3c(cc(O)c2c1=O)O[C@H](C)C3(C)C [NIGRASIN H]
3T3-L1 [2]
  Activity: 203.39%
3T3-L1 [3]
  Activity: Active
3T3-L1 [4]
  Activity: 102.16%
3T3-L1 [5]
  Activity: Active
3T3-L1 [6]
  Activity: 143.94%
3T3-L1 [7]
  Activity: Active
3T3-L1 [1]
  Activity: Active
3T3-L1 [8]
  Activity: Active
3T3-L1 [9]
  Activity: Active
3T3-L1 [10]
  Activity: Active

## C=CC(C)(C)c1c(O)cc(O)c2c(=O)c(CC=C(C)C)c(-c3ccc(O)cc3O)oc12 [NIGRASIN I]
3T3-L1 [2]
  Activity: 250.63%
3T3-L1 [3]
  Activity: Active
3T3-L1 [4]
  Activity: 179.84%
3T3-L1 [5]
  Activity: Active
3T3-L1 [6]
  Activity: 317.18%
3T3-L1 [7]
  Activity: Active
3T3-L1 [1]
  Activity: Active
3T3-L1 [8]
  Activity: Active
3T3-L1 [9]
  Activity: Active
3T3-L1 [10]
  Activity: Active

## CN(CCOc1ccc(CC2SC(=O)NC2=O)cc1)c1ccccn1 (stereo unspecified) [ROSIGLITAZONE]
3T3-L1 [11]
  Activity: 450.32%
3T3-L1 [12]
  Activity: Active
